Tests used:
Integrin alpha-4/beta-1 [1] = target: T1, Integrin alpha-4/beta-1 (Homo sapiens, UniProt P05556+P13612); assay: Inhibition of europium labeled human VCAM1/Fc chimera binding to human VLA-4 alpha-4-beta-1 expressed in Chinese hamster 4B4 cells by fluorimetric assay; format: cell-based
Integrin alpha-4/beta-1 [2] = target: T1, Integrin alpha-4/beta-1; assay: Inhibition of europium labeled human VCAM1/Fc chimera binding to human VLA-4 alpha-4-beta-1 expressed in Chinese hamster 4B4 cells at 1.7 uM in presence of 3% HSA by fluorimetric assay; format: cell-based
Procedure, shortened: (§1)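 CHO-K1 4B4 cells transfected with human α4 and β1, plated at 3 × 10⁵ cells/mL and cultured 2 days, washed with HEPES pH 7.5 buffer containing Ca, Mg, Mn. Compound plus Eu-labeled human VCAM-1/Fc (final 1 nM), with or without human serum albumin, 60 min at room temperature; washed, Eu time-resolved fluorescence read; duplicates.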

[3] = Drug level in BALB/c mouse serum at 10 mg/kg, po after 15 mins; format: ADME, organism-based; parameters: dose 10 mg/kg, route oral; conditions: read-out: Drug uptake
Procedure, shortened: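 Serum (final 0.01-10%) assayed in the VLA-4/VCAM-1 binding assay, and concentration estimated from a calibration curve of compound spiked into untreated mouse serum.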

Integrin alpha-4/beta-1 [4] = target: T1, Integrin alpha-4/beta-1; assay: Inhibition of europium labeled human VCAM1/Fc chimera binding to human VLA-4 alpha-4-beta-1 expressed in Chinese hamster 4B4 cells in presence of 3% HSA by fluorimetric assay; format: cell-based; procedure, shortened: as §1
Mus musculus [5] = assay: Antiinflammatory activity in Ascaris suum antigen-induced BALB/c AnNCrj mouse asthma model assessed as inhibition of eosinophil infiltration in BAL fluid at 5 mg.kg, po bid administered 15 mins before and 8, 24 and 32 hrs after antigen challenge measured 48 hrs after antigen challenge; format: functional
Procedure, shortened: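 Female BALB/c AnNCrj mice given cyclophosphamide 150 mg/kg po (day 0), sensitized ip with Ascaris suum extract plus alum on days 2 and 14, challenged intratracheally day 22. Compound in 0.5% MC/0.03% Tween 80 po 15 min before and 8, 24, 32 h after challenge; BAL at 48 h, eosinophils from total count times Wright-stained differential.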

in vivo = conditions: rat, plasma
[6] = Oral bioavailability in rat; conditions: in vivo
Integrin alpha-4/beta-1 [7] = target: T1, Integrin alpha-4/beta-1; assay: Inhibition of europium labeled human VCAM1/Fc chimera binding to human VLA-4 alpha-4-beta-1 expressed in Chinese hamster 4B4 cells at 2 uM by fluorimetric assay; format: cell-based; procedure, shortened: as §1
Integrin alpha-4/beta-1 [8] = target: T1, Integrin alpha-4/beta-1; assay: Inhibition of europium labeled human VCAM1/Fc chimera binding to human VLA-4 alpha-4-beta-1 expressed in Chinese hamster 4B4 cells at 2 uM in presence of 3% HSA by fluorimetric assay; format: cell-based; procedure, shortened: as §1
[9] = Half life in Sprague-Dawley rat at 1 mg/kg, iv; format: ADME, organism-based; parameters: dose 1 mg/kg, route intravenous; conditions: in vivo
Procedure, shortened: (§2)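 Male Sprague-Dawley rats (7 weeks), fasted 18 h, four per group. 1 mg/kg oral in 0.5% MC or iv in saline, each with 3 equiv NaOH. Plasma drawn at 0.08 (iv) or 0.25 (po), 0.5, 1, 2 and 6 h; LC/MS/MS quantitation, noncompartmental parameters.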

[10] = Volume of distribution at steady state in Sprague-Dawley rat at 1 mg/kg, iv; format: ADME, organism-based; parameters: dose 1 mg/kg, route intravenous; conditions: in vivo, read-out: Vdss; procedure, shortened: as §2
[11] = Clearance in Sprague-Dawley rat at 1 mg/kg, iv; format: ADME, organism-based; parameters: dose 1 mg/kg, route intravenous; conditions: in vivo; procedure, shortened: as §2
Integrin alpha-4/beta-1 [12] = target: T1, Integrin alpha-4/beta-1; assay: Inhibition of europium labeled human VCAM1/Fc chimera binding to human VLA-4 alpha-4-beta-1 expressed in Chinese hamster 4B4 cells at 1.8 uM in presence of 3% HSA by fluorimetric assay; format: cell-based; procedure, shortened: as §1
Mus musculus [13] = assay: Toxicity in BALB/c AnNCrj mouse assessed as induction of cholestatic liver injury at 25 mg/kg, po for 2 days; format: organism-based; parameters: dose 25 mg/kg, route oral; conditions: in vivo, 48 h
Procedure, shortened: (§3)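 Mice dosed iv at 50 mg/kg or orally at 25 or 200 (mg/kg)/day for 2 days, then assessed for liver injury.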

Mus musculus [14] = assay: Toxicity in BALB/c AnNCrj mouse assessed as induction of cholestatic liver injury at 50 mg/kg, iv for 2 days; format: organism-based; parameters: dose 50 mg/kg, route intravenous; conditions: in vivo, 48 h; procedure, shortened: as §3
Integrin alpha-4/beta-1 [15] = target: T1, Integrin alpha-4/beta-1; assay: Inhibition of europium labeled human VCAM1/Fc chimera binding to human VLA-4 alpha-4-beta-1 expressed in Chinese hamster 4B4 cells at 1.7 uM by fluorimetric assay; format: cell-based; procedure, shortened: as §1

T1 sequence (P05556 whole entry): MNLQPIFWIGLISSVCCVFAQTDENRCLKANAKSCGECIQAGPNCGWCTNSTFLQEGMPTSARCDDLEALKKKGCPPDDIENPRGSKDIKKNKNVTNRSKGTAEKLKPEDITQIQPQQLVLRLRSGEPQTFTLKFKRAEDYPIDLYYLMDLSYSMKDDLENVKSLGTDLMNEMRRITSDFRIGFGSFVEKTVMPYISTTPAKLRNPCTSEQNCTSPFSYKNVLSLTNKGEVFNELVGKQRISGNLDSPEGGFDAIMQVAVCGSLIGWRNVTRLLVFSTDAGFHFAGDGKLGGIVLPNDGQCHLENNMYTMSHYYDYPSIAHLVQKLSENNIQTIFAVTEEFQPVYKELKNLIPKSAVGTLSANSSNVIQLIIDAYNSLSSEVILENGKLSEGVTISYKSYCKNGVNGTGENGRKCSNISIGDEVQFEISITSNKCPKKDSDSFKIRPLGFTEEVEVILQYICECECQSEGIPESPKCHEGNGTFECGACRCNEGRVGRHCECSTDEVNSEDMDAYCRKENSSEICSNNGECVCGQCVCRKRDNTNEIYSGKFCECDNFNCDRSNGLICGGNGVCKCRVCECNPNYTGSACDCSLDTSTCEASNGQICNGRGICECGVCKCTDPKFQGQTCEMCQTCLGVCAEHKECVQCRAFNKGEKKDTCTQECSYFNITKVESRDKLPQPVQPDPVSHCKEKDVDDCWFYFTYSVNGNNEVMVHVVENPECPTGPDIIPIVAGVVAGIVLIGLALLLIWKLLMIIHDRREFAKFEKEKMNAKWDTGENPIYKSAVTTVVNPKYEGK
T1 sequence (P13612 whole entry): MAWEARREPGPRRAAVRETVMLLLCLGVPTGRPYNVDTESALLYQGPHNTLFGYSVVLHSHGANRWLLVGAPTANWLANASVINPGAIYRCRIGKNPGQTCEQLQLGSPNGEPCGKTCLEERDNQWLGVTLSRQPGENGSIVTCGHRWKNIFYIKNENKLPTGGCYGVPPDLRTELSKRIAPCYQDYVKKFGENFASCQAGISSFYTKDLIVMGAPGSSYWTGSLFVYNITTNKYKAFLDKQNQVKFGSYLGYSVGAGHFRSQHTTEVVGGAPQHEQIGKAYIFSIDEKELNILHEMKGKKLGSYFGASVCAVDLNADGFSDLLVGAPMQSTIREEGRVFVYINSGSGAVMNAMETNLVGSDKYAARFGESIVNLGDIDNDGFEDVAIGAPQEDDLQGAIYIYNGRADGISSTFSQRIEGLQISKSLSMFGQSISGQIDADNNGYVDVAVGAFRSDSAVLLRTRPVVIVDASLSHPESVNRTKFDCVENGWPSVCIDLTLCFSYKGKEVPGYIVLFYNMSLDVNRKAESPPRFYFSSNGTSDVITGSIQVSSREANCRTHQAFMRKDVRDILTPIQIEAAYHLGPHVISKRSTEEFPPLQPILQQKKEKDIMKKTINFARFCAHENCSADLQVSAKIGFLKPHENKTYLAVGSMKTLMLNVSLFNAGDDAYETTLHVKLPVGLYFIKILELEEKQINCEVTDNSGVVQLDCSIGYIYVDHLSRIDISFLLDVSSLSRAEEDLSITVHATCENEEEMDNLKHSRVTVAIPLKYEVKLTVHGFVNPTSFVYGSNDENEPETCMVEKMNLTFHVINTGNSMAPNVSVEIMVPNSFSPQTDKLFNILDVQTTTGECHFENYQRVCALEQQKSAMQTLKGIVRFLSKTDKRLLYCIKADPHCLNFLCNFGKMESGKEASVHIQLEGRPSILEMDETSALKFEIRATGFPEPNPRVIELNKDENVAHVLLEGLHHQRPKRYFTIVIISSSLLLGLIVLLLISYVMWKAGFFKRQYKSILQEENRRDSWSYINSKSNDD

Row | Structure (SMILES) | IC50 (Integrin alpha-4/beta-1 [1]) [nM] | concentration at 0.25 h [3] [ng/mL] | IC50 (Integrin alpha-4/beta-1 [4]) [nM] | other results
1 | CCn1cc(C(=O)Nc2ccc(CC(=O)N3C[C@@H](F)C[C@H]3CO[C@H]3CC[C@H](C(=O)O)CC3)cc2Cl)c2ccccc21 | 204 |  |  | inhibition (Integrin alpha-4/beta-1 [2]): 21%
2 | O=C(Cc1ccc(Nc2nc3ccccc3o2)c(Cl)c1)N1C[C@@H](F)C[C@H]1CO[C@H]1CC[C@H](C(=O)O)CC1 | 5.9 | 508 | 138 | 
3 | O=C(Nc1ccc(CC(=O)N2C[C@@H](F)C[C@H]2CO[C@H]2CC[C@H](C(=O)O)CC2)cc1Cl)c1nsc2ccccc12 | 2.7 | 2150 | 196 | 
4 | CO[C@H]1C[C@@H](CO[C@H]2CC[C@H](C(=O)O)CC2)N(C(=O)Cc2cc(Cl)c(NC(=O)c3cn(C)c4ccccc34)cc2F)C1 | 2.9 | 9400 | 36 | inhibition (INH) (Mus musculus [5]): 30%
5 | Cc1ccc(F)cc1Nc1nc2ccc(CC(=O)N3C[C@@H](F)C[C@H]3CO[C@H]3CC[C@H](C(=O)O)CC3)cc2o1 | 4.4 | 448 | 131 | 
6 | O=C(Cc1ccc(Nc2nc3ccc(F)cc3o2)c(Cl)c1)N1C[C@@H](F)C[C@H]1CO[C@H]1CC[C@H](C(=O)O)CC1 | 20 |  | 630 | 
7 | O=C(Nc1ccc(CC(=O)N2C[C@@H](F)C[C@H]2CO[C@H]2CC[C@H](C(=O)O)CC2)cc1Cl)N1CCc2ccccc21 | 1.9 | 1100 | 83 | 
8 | O=C(Nc1cc(F)c(CC(=O)N2C[C@@H](F)C[C@H]2CO[C@H]2CC[C@H](C(=O)O)CC2)cc1Cl)c1nsc2ccccc12 | 7.5 | 307 | 176 | 
9 | Cc1ccccc1NC(=O)Nc1ccc(CC(=O)N2C[C@@H](F)C[C@H]2COc2ccc(C(=O)O)cc2)cc1Cl |  |  |  | clearance (in vivo): 31.5 mL/min/kg; bioavailability [6]: 11%
10 | Cn1cc(C(=O)Nc2cc(F)c(CC(=O)N3C[C@@H](O)C[C@H]3CO[C@H]3CC[C@H](C(=O)O)CC3)cc2Cl)c2ccccc21 | 6.4 | 452 | 45 | 
11 | O=C(Nc1cc(F)c(CC(=O)N2C[C@@H](F)C[C@H]2CO[C@H]2CC[C@H](C(=O)O)CC2)cc1Cl)c1n[nH]c2ccccc12 | 8.5 | 848 | 108 | 
12 | Cc1cc(F)ccc1Nc1nc2ccc(CC(=O)N3C[C@@H](F)C[C@H]3CO[C@H]3CC[C@H](C(=O)O)CC3)c(F)c2o1 | 12 |  | 1680 | 
13 | Cn1cc(C(=O)Nc2cc(Cl)c(CC(=O)N3C[C@@H](F)C[C@H]3CO[C@H]3CC[C@H](C(=O)O)CC3)cc2Cl)c2ccccc21 | 5.5 | 1880 | 241 | 
14 | O=C(Cc1ccc(Nc2nc3cccc(F)c3o2)c(Cl)c1)N1C[C@@H](F)C[C@H]1CO[C@H]1CC[C@H](C(=O)O)CC1 | 40 |  | 1030 | 
15 | Cc1ccccc1Cc1nc2ccc(CC(=O)N3C[C@@H](F)C[C@H]3CO[C@H]3CC[C@H](C(=O)O)CC3)cc2o1 |  |  |  | inhibition (Integrin alpha-4/beta-1 [7]): 33%; inhibition (Integrin alpha-4/beta-1 [8]): 7%
16 | Cc1ccccc1Nc1nc2ccc(CC(=O)N3C[C@@H](F)C[C@H]3CO[C@H]3CC[C@H](C(=O)O)CC3)c(F)c2o1 | 3 | 363 | 70 | 
17 | O=C(Nc1ccc(CC(=O)N2C[C@@H](F)C[C@H]2CO[C@H]2CC[C@H](C(=O)O)CC2)cc1Cl)c1c[nH]c2ccccc12 | 0.53 | 193 | 3.9 | half-life [9]: 12 min; Vd [10]: 0.668 L/kg; clearance [11]: 61.1 mL/min/kg
18 | Cc1ccc(F)cc1Nc1nc2ccc(CC(=O)N3C[C@@H](F)C[C@H]3CO[C@H]3CC[C@H](C(=O)O)CC3)c(F)c2o1 | 2.8 | 912 | 439 | 
19 | O=C(Cc1ccc(Nc2nc3cc(F)ccc3o2)c(Cl)c1)N1C[C@@H](F)C[C@H]1CO[C@H]1CC[C@H](C(=O)O)CC1 | 7.3 | 358 | 223 | 
20 | Cn1cc(C(=O)Nc2ccc(CC(=O)N3C[C@@H](F)C[C@H]3CO[C@H]3CC[C@H](C(=O)O)CC3)cc2Cl)c2ccccc21 | 2.6 | 5160 | 92 | half-life [9]: 42 min; Vd [10]: 0.139 L/kg; clearance [11]: 5 mL/min/kg; inhibition (INH) (Mus musculus [5]): 13%
21 | Cc1cccc2oc(Nc3ccc(CC(=O)N4C[C@@H](F)C[C@H]4CO[C@H]4CC[C@H](C(=O)O)CC4)cc3Cl)nc12 | 12 |  | 290 | 
22 | O=C(Nc1cc(F)c(CC(=O)N2C[C@@H](F)C[C@H]2CO[C@H]2CC[C@H](C(=O)O)CC2)cc1Cl)c1noc2ccccc12 | 128 |  |  | inhibition (Integrin alpha-4/beta-1 [2]): 19%
23 | Cn1cc(C(=O)Nc2cc(F)c(CC(=O)N3CCC[C@H]3CO[C@H]3CC[C@H](C(=O)O)CC3)cc2Cl)c2ccccc21 | 12 |  | 370 | 
24 | O=C(Nc1cc(F)c(CC(=O)N2C[C@@H](F)C[C@H]2CO[C@H]2CC[C@H](C(=O)O)CC2)cc1Cl)c1nccc2ccccc12 | 32 |  | 1670 | 
25 | Cc1c(F)cccc1Nc1nc2ccc(CC(=O)N3C[C@@H](F)C[C@H]3CO[C@H]3CC[C@H](C(=O)O)CC3)c(F)c2o1 | 47 |  |  | inhibition (Integrin alpha-4/beta-1 [12]): 13%
26 | Cn1cc(C(=O)Nc2cc(Cl)c(CC(=O)N3C[C@@H](O)C[C@H]3CO[C@H]3CC[C@H](C(=O)O)CC3)cc2Cl)c2ccccc21 | 7.8 | 93 | 70 | 
27 | Cn1cc(C(=O)Nc2cc(F)c(CC(=O)N3C[C@@H](F)C[C@H]3CO[C@H]3CC[C@H](C(=O)O)CC3)cc2Cl)c2ccccc21 | 5 | 11400 | 284 | half-life [9]: 54 min; Activity (Mus musculus [13]): Toxic; Vd [10]: 0.153 L/kg; clearance [11]: 2.6 mL/min/kg; Activity (Mus musculus [14]): Toxic; inhibition (INH) (Mus musculus [5]): 57%
28 | O=C(Nc1ccc(CC(=O)N2C[C@@H](F)C[C@H]2CO[C@H]2CC[C@H](C(=O)O)CC2)cc1Cl)c1nccc2ccccc12 | 14 |  | 418 | 
29 | O=C(Nc1cc(F)c(CC(=O)N2C[C@@H](F)C[C@H]2CO[C@H]2CC[C@H](C(=O)O)CC2)cc1Cl)N1CCc2ccccc21 | 2.7 | 2960 | 171 | 
30 | CC(C)n1cc(C(=O)Nc2ccc(CC(=O)N3C[C@@H](F)C[C@H]3CO[C@H]3CC[C@H](C(=O)O)CC3)cc2Cl)c2ccccc21 |  |  |  | inhibition (Integrin alpha-4/beta-1 [15]): 41%; inhibition (Integrin alpha-4/beta-1 [2]): 8%

From ChEMBL document CHEMBL1154693, “Discovery of trans-4-[1-[[2,5-Dichloro-4-(1-methyl-3-indolylcarboxamido)phenyl]acetyl]-(4S)-methoxy-(2S)-pyrrolidinylmethoxy]cyclohexanecarboxylic acid: an orally active, selective very late antigen-4 antagonist” (J Med Chem, 2009)
